Results on 5 molecules are retold here after ChEMBL document CHEMBL1156450, “Naloxone acts as a potent analgesic in transgenic mouse models of sickle cell anemia” (Proc Natl Acad Sci U S A, 2007).

Calls of active or inactive are those of the source. No cut-off for these calls is given here.

For assay [1], the system named is Mus musculus. As to the kind of experiment: Antinociceptive effect in icv dosed C57BL/6J mouse after 10 mins by heat tail flick test. The class given is functional. In outline: (§1)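 Male mice aged 10–12 weeks, housed on a 12-h light/dark cycle. Radiant heat was aimed at the dorsal tail and the latency to flick was recorded. Dosing volumes were 5 μl per mouse for i.c.v. and i.t. and 10 ml/kg for s.c. At least three groups of 8–10 mice per paradigm; each mouse was used once. ED50 with 95% confidence intervals came from a parallel line assay.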

In assay [2] the test system is Mus musculus. The assay can be described thus: Antinociceptive effect in sc dosed C57BL/6J mouse after 60 mins by heat tail flick test. Conditions: 1 h. (Thermal pain tests record how soon the animal reacts.)
For assay [3], the system named is Mus musculus. As to the kind of experiment: Antinociceptive effect in icv dosed sickle cell anemic NY1DD transgenic mouse after 10 mins by heat tail flick test. The class given is functional. The gist of the method:
as §1

Assay [4] deals with Mus musculus. As to the kind of experiment: Antinociceptive effect in intrathecally dosed C57BL/6J mouse after 10 mins by heat tail flick test. It counts as functional. The gist of the method: as §1
For assay [5], the species on record is Mus musculus. The assay can be described thus: Decrease in analgesic activity in CCL5 pretreated C57BL/6J mouse. It counts as functional, organism-based. The gist of the method:
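C57BL/6J mice were pretreated i.c.v. with murine RANTES (CCL5) at two doses 20 min before i.c.v. morphine, then tested by radiant heat tail-flick. The antagonist ED50 of RANTES was given with a 95% confidence interval. For reversal, 50 ng Met-RANTES per mouse was given 2 h before RANTES.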

Assay [6] concerns Mus musculus. As to the kind of experiment: Antinociceptive effect in […] dosed sickle cell anemic NY1DD transgenic mouse after 10 mins by heat tail flick test. It counts as functional.
In assay [7] the test system is Mus musculus. The assay can be described thus: Antinociceptive effect in sc dosed sickle cell anemic NY1DD transgenic mouse after 60 mins by heat tail flick test. It counts as functional. The note with it: 1 h. The gist of the method: as §1
Assay [8] has as its target T1, C-C chemokine receptor type 5 (Mus musculus, UniProt P51682). The assay can be described thus: Binding affinity to CCR5 in C57BL/6J mouse brain membrane. The class given is cell membranes.
Assay [9] concerns Mus musculus. As to the kind of experiment: Antinociceptive effect in icv dosed sickle cell anemic hBERK1 transgenic mouse after 10 mins by heat tail flick test. The class given is functional. In outline: as §1
The species named for assay [10] is Mus musculus. As to the kind of experiment: Down-regulation of CCR5 mRNA expression in C57BL/6J mouse. It counts as functional, organism-based. In outline: (§2)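 C57BL/6J and NY1DD mice received 25 pmol per mouse of drug or 0.9% saline (5 μl). Brains were removed 10 min later, frozen in liquid N2 and used for RNA isolation and cDNA microarray hybridization (control RNA labeled with Cy3-dCTP; 42°C for 16 h).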

Assay [11] concerns Mus musculus. The assay can be described thus: Reduction of analgesic activity in NY1DD transgenic mouse pretreated with Met-RANTES 2 hrs before drug administration. The class given is functional, organism-based. The gist of the method:
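NY1DD mice received Met-RANTES at 50 ng per mouse 2 h before the test drug. Analgesia was measured by radiant heat tail-flick.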

For assay [12], the species on record is Mus musculus. The assay can be described thus: Down-regulation of CCR5 mRNA expression in sickle cell anemic NY1DD transgenic mouse. The class given is functional, organism-based. The gist of the method:
as §2

The target of assay [13] is T1, C-C chemokine receptor type 5. The assay can be described thus: Binding affinity to CCR5 in NY1DD transgenic mouse brain membrane. The class given is tissue-based. In outline:
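[3H]Naloxone saturation binding on pooled brains (cerebellum removed) from three mice. Tissue was homogenized in ice-cold Hepes pH 7.4, washed repeatedly with a 90-min ice step to deplete endogenous opiates, and used as a 2% suspension. Incubation was 90 min at room temperature; nonspecific binding was defined with 10 μM naloxone. Samples were filtered on PEI-soaked GF/C and counted by scintillation. Kd came from global fitting. Triplicates; 2–3 experiments, mean ± SEM.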

Assay [14] relates to Mus musculus. As to the kind of experiment: Antinociceptive effect in NY1DD transgenic mouse assessed as partial agonist response at 8 nmol, icv by heat tail flick test. The class given is functional.
The subject of assay [15] is Mus musculus. The assay can be described thus: Antinociceptive effect in intrathecally dosed NY1DD transgenic mouse after 6 hrs by heat tail flick test. It counts as functional. The gist of the method:
as §1

Assay [16] concerns Mus musculus. The assay can be described thus: Antinociceptive effect in icv dosed NY1DD transgenic mouse after 1 hr by heat tail flick test. It counts as functional. The gist of the method:
as §1

Assay [17] is filed under the species Mus musculus. As to the kind of experiment: Antinociceptive effect in NY1DD transgenic mouse assessed as partial agonist response at 2.5 nmol by heat tail flick test. The class given is functional.

T1 sequence (P51682 whole entry): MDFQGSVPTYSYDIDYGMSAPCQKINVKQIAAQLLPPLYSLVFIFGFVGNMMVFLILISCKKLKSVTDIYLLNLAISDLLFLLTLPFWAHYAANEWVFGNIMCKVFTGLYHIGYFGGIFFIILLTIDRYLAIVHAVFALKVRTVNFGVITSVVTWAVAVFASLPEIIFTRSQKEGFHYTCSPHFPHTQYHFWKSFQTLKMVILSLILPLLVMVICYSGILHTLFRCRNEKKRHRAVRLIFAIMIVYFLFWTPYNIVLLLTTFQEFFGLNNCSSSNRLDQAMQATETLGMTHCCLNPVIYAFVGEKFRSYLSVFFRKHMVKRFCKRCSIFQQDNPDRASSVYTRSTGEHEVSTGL

For `CN1CC[C@]23c4c5ccc(O)c4O[C@H]2[C@@H](O)C=C[C@H]3[C@H]1C5` [MORPHINE], the ED50 was 2.7 nmol with Mus musculus [1]; 6.47 µmol/kg with Mus musculus [2]; 3.95 nmol in the assay on Mus musculus [3]; 0.088 nmol in the assay on Mus musculus [4]; 0.085 nmol in the assay with Mus musculus [6]; 2.36 µmol/kg with Mus musculus [7]. Also, the result in the assay filed under Mus musculus [5] was Active.

Take `C=CCN1CC[C@]23c4c5ccc(O)c4O[C@H]2C(=O)CC[C@@]3(O)[C@H]1C5` [NALOXONE]: the Kd in [8] stood at 20.8 nM; in assay [13] it was 10.5 nM. For the same molecule, the ED50 in the assay on Mus musculus [9] worked out at 0.03 nmol; with Mus musculus [3] it was 0.014 nmol; in the assay on Mus musculus [6] it was 0.045 nmol; in the assay with Mus musculus [7] it was 2.83 µmol/kg. Also, the result in the assay listed under Mus musculus [10] was inactive. For the same molecule, the result in the assay on Mus musculus [11] and in the assay listed under Mus musculus [12] was Active.

Take `O=C1CC[C@@]2(O)[C@H]3Cc4ccc(O)c5c4[C@@]2(CCN3CC2CC2)[C@H]1O5` [NALTREXONE]: the Activity in the assay on Mus musculus [14] is given as 33%.

As to `Oc1ccc2c3c1O[C@H]1c4[nH]c5c(c4C[C@@]4(O)[C@@H](C2)N(CC2CC2)CC[C@]314)C[C@@]1(O)[C@H]2Cc3ccc(O)c4c3[C@@]1(CCN2CC1CC1)[C@H]5O4` [NORBINALTORPHIMINE], the ED50 in the assay on Mus musculus [15] is on record as 0.46 nmol; in the assay with Mus musculus [16], 1.55 nmol.

With `Oc1ccc2c3c1O[C@H]1c4[nH]c5ccccc5c4C[C@@]4(O)[C@@H](C2)N(CC2CC2)CC[C@]314` [NALTRINDOLE], in the assay filed under Mus musculus [17], the Activity is listed as 10%.

What is called Kd is the equilibrium constant for the complex coming apart.
